Measured values: PubChem BioAssay
Calls of active or inactive are those of the source.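 Rule for the calls, unless noted: active = viability at or below 30% in both replicate assays; inconclusive = viability at or below 30% in just one of the two assays; inactive = the rest.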

Key:
[1] = reducers of endogenous Her2 protein level, primary screen, SKBR3 breast tumor cells, AlphaScreen, ATP viability (AID 461;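 active = Her2 level under about 52% in both replicate screens, with viability over 70% of control, limit read from the data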;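 for Her2 level: lower value means less Her2 protein in the cells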;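 for viability: percent of carrier control wells set as 100% viability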); conditions: 18-24 h, measured here: SKBR3 viability, ATP luminescence, at 10 µM
[2] = target: Receptor tyrosine-protein kinase erbB-2 (Homo sapiens) (UniProt P04626); test: as above; conditions: 18-24 h, at 10 µM, stronger effect = lower value
Sequence of Receptor tyrosine-protein kinase erbB-2 (Homo sapiens) (P04626 whole entry, looked up): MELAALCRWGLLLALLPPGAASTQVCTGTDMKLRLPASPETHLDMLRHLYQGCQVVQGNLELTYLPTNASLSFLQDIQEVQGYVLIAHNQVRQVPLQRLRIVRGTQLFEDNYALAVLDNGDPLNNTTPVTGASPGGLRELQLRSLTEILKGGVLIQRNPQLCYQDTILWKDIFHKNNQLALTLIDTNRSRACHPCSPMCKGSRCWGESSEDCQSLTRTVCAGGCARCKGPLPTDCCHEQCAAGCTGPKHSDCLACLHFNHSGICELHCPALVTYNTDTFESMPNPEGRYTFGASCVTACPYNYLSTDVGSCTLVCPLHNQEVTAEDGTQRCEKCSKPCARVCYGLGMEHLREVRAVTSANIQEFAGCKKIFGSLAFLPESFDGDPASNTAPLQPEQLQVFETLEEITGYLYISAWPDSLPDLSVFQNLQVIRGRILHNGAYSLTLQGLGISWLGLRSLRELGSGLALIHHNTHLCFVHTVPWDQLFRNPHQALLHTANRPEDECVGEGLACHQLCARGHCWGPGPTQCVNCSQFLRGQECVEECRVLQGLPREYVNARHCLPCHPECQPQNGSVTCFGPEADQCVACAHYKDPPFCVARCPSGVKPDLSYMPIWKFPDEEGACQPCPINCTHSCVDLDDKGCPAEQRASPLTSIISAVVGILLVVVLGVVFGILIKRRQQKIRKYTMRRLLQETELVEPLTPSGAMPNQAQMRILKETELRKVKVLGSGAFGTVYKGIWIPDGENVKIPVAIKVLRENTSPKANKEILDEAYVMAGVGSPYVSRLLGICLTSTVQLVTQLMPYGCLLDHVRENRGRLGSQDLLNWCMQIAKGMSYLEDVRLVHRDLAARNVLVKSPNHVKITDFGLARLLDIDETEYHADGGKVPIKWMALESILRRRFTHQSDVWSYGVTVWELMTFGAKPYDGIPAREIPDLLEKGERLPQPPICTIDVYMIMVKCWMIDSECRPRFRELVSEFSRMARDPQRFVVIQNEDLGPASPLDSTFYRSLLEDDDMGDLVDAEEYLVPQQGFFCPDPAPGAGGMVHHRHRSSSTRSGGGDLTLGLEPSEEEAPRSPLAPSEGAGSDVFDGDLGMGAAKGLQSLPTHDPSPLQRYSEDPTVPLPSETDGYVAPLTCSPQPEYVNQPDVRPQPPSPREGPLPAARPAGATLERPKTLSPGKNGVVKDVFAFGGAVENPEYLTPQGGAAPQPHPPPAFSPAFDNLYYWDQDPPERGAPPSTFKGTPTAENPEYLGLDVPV

[3] = SK-BR-3 cell growth inhibitors, pilot screen, 24 h, human (AID 572;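 active = viability at or below 10% of carrier control in both of two separate runs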;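 note: compound exposure lasted between 18 and 24 h rather than exactly 24 h; 100% = carrier-treated control wells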); conditions: SK-BR-3 viability, CellTiter-Glo luminescence, at 10 µM, stronger effect = lower value
[4] = HUVEC growth inhibition – cell-based, human, primary screen (AID 575); conditions: HUVEC proliferation, CellTiter-Glo luminescence, 72 h; at 10 µM; stronger effect = lower value;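 note: 100% = median of untreated cell wells with 0.1% DMSO on each plate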
In short: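 System – primary HUVEC, no more than 12 passages · Medium – Low-serum (2% FBS) EBM, supplemented · Times – 72 h exposure, 37 °C, 5% CO2, 30 min RT equilibration · Measured by – luminescent ATP assay · Read-out – % viability relative to median vehicle-well signal on each plate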

[5] = growth inhibitors of H69AR lung tumor, primary screen, human, duplicate replicates (AID 580;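 active = viability at or under a set limit in both replicates, limit being median viability minus 3 SD, cut at about 48% in these data, passing the limit was not always enough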;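 note: 100% = mean luminescence of untreated wells and 0% = no signal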); conditions: H69AR lung tumor cells viability, ATP luminescence, 72 h; at 10 µM; stronger effect = lower value
[6] = reversal of MRP1-mediated doxorubicin resistance, pilot screen, H69AR cells, doxorubicin co-treatment (AID 601;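 active = viability loss from added drug above about 55%, and viability with drug at most 40%, in both replicates, limit read from the data, passing the limit was not always enough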); conditions: CellTiter-Glo, 72 h, at 10 µM; for differential viability (reversal): stronger effect = higher value
[7] = H69AR cells + 2 uM doxorubicin, measured here: viability with 2 uM doxorubicin, stronger effect = lower value
[8] = H69AR cells, compound alone cytotoxicity

Compound	viability [1]	Her2 level [2]	viability [3]	viability [4]	viability [5]	differential viability (reversal) ([6]; H69AR cells + 2 uM doxorubicin)	viability [6, 7]	viability [6, 8]
NS(=O)(=O)c1cc2c(cc1Cl)NC(C(Cl)Cl)NS2(=O)=O (stereo unspecified)	102%	112% (inactive)	102% (inactive)	106% (inactive)	93.9% (inactive)	-9.8% (inactive)	104%	93.9%
CC(C)(S)[C@@H](N)C(=O)O	102%	93% (inactive)	102% (inactive)	106% (inactive)	110% (inactive)	15.4% (inactive)	94.3%	110%
Cc1cc(NC(=O)C2=C(O)c3ccccc3S(=O)(=O)N2C)no1	96.5%	113% (inactive)	96.5% (inactive)	109% (inactive)	112% (inactive)	16.9% (inactive)	94.7%	112%
CCOC(=O)[C@H](CCc1ccccc1)N[C@@H](C)C(=O)N1CCC[C@H]1C(=O)O	116%	100% (inactive)	116% (inactive)	103% (inactive)	88.6% (inactive)	-8.79% (inactive)	97.4%	88.6%
O=C1N[C@@H](Cc2cnc[nH]2)C(=O)N2CCC[C@@H]12	113%	97% (inactive)	113% (inactive)	94.9% (inactive)	87.1% (inactive)	-2.25% (inactive)	89.3%	87.1%
S=C(N=Nc1ccccc1)NNc1ccccc1	118%	90% (inactive)	118% (inactive)	80% (inactive)	81.4% (inactive)	-6.66% (inactive)	88%	81.4%
Cc1cccc(Nc2ccccc2C(=O)O)c1C	85%	105% (inactive)	85% (inactive)	65.7% (inactive)	99.4% (inactive)	-3.9% (inactive)	103%	99.4%
CCCCOc1ccc(CC(=O)NO)cc1	122%	98.5% (inactive)	122% (inactive)	97% (inactive)	54.2% (inactive)	-0.05% (inactive)	54.3%	54.2%
CCC(=O)O[C@]1(C(=O)CCl)[C@@H](C)C[C@H]2[C@@H]3CCC4=CC(=O)C=C[C@]4(C)[C@@]3(F)[C@@H](O)C[C@@]21C	122%	86.5% (inactive)	122% (inactive)	84.9% (inactive)	87.3% (inactive)	-13.3% (inactive)	101%	87.3%
CCC(=O)O[C@@H]1CC(=O)O[C@H](C)CC=CC=C[C@@H](O)[C@H](C)C[C@H](CC=O)[C@H](O[C@H]2O[C@H](C)[C@@H](O[C@H]3C[C@@](C)(O)[C@@H](OC(=O)CC)[C@H](C)O3)[C@H](N(C)C)[C@H]2O)[C@H]1OC	93.5%	126% (inactive)	93.5% (inactive)	109% (inactive)	95.3% (inactive)	-4.97% (inactive)	100%	95.3%
CCN1CCN(c2cc3c(cc2F)c(=O)c(C(=O)O)cn3C2CC2)CC1	103%	98.5% (inactive)	103% (inactive)	98.3% (inactive)	92% (inactive)	3.18% (inactive)	88.8%	92%
O=C(O)CCCCCCC1C(=O)NC(=O)N1CCC(O)C1CCCCC1 (stereo unspecified)	108%	108% (inactive)	108% (inactive)	79.8% (inactive)	99.3% (inactive)	-4.75% (inactive)	104%	99.3%
CCCCC(=O)O[C@]1(C(=O)CO)CC[C@H]2[C@@H]3CCC4=CC(=O)CC[C@]4(C)[C@H]3[C@@H](O)C[C@@]21C	111%	108% (inactive)	111% (inactive)	101% (inactive)	96.3% (inactive)	3.07% (inactive)	93.3%	96.3%
CCCCN(CCCC)CCCOC(=O)c1ccc(N)cc1	92%	106% (inactive)	92% (inactive)	111% (inactive)	90.7% (inactive)	-8.53% (inactive)	99.2%	90.7%
CCC(NC(C)C)C(O)c1ccc(O)c2[nH]c(=O)ccc12 (stereo unspecified)	108%	94.5% (inactive)	108% (inactive)	107% (inactive)	94.4% (inactive)	11.7% (inactive)	82.7%	94.4%
C[C@@H]1C[C@H]2[C@@H]3CCC4=CC(=O)C=C[C@]4(C)[C@@]3(F)[C@@H](O)C[C@]2(C)[C@H]1C(=O)CO	84%	150% (inactive)	84% (inactive)	102% (inactive)	91.2% (inactive)	-10.7% (inactive)	102%	91.2%
CC(C)(C)NC[C@H](O)COc1nsnc1N1CCOCC1	112%	110% (inactive)	112% (inactive)	99.8% (inactive)	106% (inactive)	2.23% (inactive)	104%	106%
